ChEMBL document CHEMBL2163208, “Diphenylpyridylethanamine (DPPE) derivatives as cholesteryl ester transfer protein (CETP) inhibitors” (J Med Chem, 2012)

Columns and labels:
[1] = target: T1, Cholesteryl ester transfer protein (Homo sapiens, UniProt P11597); test: Inhibition of human recombinant CETP-mediated [3H]cholesteryl ester transfer from HDL to biotinylated LDL by scintillation proximity assay
T1 sequence (P11597 whole entry): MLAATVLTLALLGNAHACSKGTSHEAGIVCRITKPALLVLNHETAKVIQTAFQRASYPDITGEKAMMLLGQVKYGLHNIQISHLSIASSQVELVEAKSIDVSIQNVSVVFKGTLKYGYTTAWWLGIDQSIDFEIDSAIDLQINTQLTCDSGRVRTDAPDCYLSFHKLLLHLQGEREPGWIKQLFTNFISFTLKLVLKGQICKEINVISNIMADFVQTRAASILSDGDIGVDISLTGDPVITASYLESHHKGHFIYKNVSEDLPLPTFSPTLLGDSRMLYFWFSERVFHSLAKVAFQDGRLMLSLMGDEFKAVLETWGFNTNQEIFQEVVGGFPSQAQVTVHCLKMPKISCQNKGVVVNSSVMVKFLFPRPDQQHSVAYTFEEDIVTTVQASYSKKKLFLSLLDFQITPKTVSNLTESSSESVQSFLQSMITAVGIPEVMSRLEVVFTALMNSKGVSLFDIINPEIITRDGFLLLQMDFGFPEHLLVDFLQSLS

[2] = target: T1, Cholesteryl ester transfer protein; test: Inhibition of CETP-mediated [3H]cholesteryl ester transfer activity in human plasma after 2.5 hrs by scintillation counter
[3] = Metabolic stability in mouse liver microsomes assessed as compound remaining at 3 uM after 10 mins; type: ADME, Microsome; settings: read-out: Stability
In short: (§1)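 Mouse liver microsomes (1 mg/mL protein) incubated with compound at 3 μM for 10 min; remaining compound quantified by UV absorbance, expressed as % remaining or rate per mg protein.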

[4] = tested on: Mus musculus; test: Residual CETP-mediated [3H]cholesteryl ester transfer from HDL to LDL in human CETP expressed transgenic mouse coexpressing apoB-100 at 30 mg/kg, po measured at 8 hrs relative to predose condition
[5] = AUC (0 to 8 hrs) in transgenic mouse expressing human CETP and apoB-100 at 30 mg/kg, po; type: ADME, organism-based; design: time < 8 hr, dose 30 mg/kg, route oral; settings: plasma
[6] = tested on: Mus musculus; test: [3H]cholesteryl ester transfer activity from HDL to LDL in human CETP expressed transgenic mouse plasma coexpressing apoB-100 at 30 mg/kg, po measured at 2 hrs relative to predose condition
[7] = species: Mus musculus; test: Inhibition of [3H]cholesteryl ester transfer from HDL to LDL in human CETP expressed transgenic mouse plasma coexpressing apoB-100
[8] = tested on: Mus musculus; test: Residual CETP-mediated [3H]cholesteryl ester transfer from HDL to LDL in human CETP expressed transgenic mouse coexpressing apoB-100 at 30 mg/kg, po measured at 4 hrs relative to predose condition
[9] = Drug metabolism in mouse liver microsomes assessed as per mg of protein at 3 uM after 10 mins; type: ADME, Microsome; in short: as §1
[10] = tested on: Rattus norvegicus; test: Toxicity in telemeterized rat assessed as change in heart rate up to 60 mg/kg, po; type: organism-based; design: dose 60 mg/kg, route oral; settings: in vivo
[11] = Half life in telemeterized rat up to 60 mg/kg, po; type: ADME, organism-based; design: dose 60 mg/kg, route oral; settings: in vivo
[12] = Plasma concentration in moderately fat-fed golden Syrian hamster at 30 mg/kg, po qd administered for 3 days measured at 2 hrs post last dose; type: ADME, organism-based, Mesocricetus auratus; design: dose 30 mg/kg, route oral
In short: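 Moderately fat-fed male Golden Syrian hamsters dosed 30 mg/kg po once daily; plasma exposure sampled 2 h after dosing on day 3.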

[13] = tested on: Syrian golden hamster; test: Inhibition of CETP in moderately fat-fed golden Syrian hamster assessed as increase in HDL-cholesterol level at 30 mg/kg, po qd administered for 3 days measured at 2 hrs post last dose relative to predose condition; type: functional, Mesocricetus auratus; design: scale not given: the % may be the effect or the level left
In short: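 Male Golden Syrian hamsters, 12 weeks old, fed moderate-fat diet (2.5% coconut oil, 0.25% cholesterol) for 2 weeks. Predose retro-orbital bleed; 30 mg/kg po q.d. for 3 days in ethanol/Cremophor/water 1:1:8. Blood 2 h postdose on day 3; HDL-C measured by automated lipid analyzer versus predose; percent increase as mean ± SEM, N = 6.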

[14] = tested on: Rattus norvegicus; test: Toxicity in telemeterized rat assessed as change in mean arterial blood pressure up to 60 mg/kg, po; type: organism-based; design: dose 60 mg/kg, route oral; settings: in vivo
[15] = Cmax in telemeterized rat up to 60 mg/kg, po; type: ADME, organism-based; design: dose 60 mg/kg, route oral; settings: in vivo

`Cc1ccc(C[C@](NC(=O)NC2CCCC2)(c2cc(F)cc(C(F)(F)F)c2)c2ccc(Cl)cn2)cc1` gave an IC50 [1] of 0.023 µM and an IC50 [2] of 3.4 µM.
With `O=C(NC1CCCC1)NC(Cc1ccccc1)(c1cccc(C(F)(F)F)c1)c1ccccn1` (stereo not given) the remaining at 10 min, 3 µM [3] was 2%, the IC50 [1] was 0.7 µM and the IC50 [2] was 25 µM.
For `CC(C)(C)CC(=O)OC(Cc1ccccc1)(c1cccc(C(F)(F)F)c1)c1ccccn1` (racemic), the IC50 [1] was 6.9 µM and the IC50 [2] was 56 µM.
For `N#Cc1ccc([C@@](Cc2ccccc2)(NC(=O)NC2CCCC2)c2cc(F)cc(C(F)(F)F)c2)nc1`, the IC50 [1] was 0.036 µM and the IC50 [2] was 12 µM.
In the case of `CC(C)(C)CC(=O)NC(Cc1ccccc1)(c1cccc(C(F)(F)F)c1)c1ccccn1` (stereo not given), the IC50 [1] is reported as 27 µM.
Compound `O=C(NC1CCCC1)NC(Cc1ccccc1)(c1ccc(Cl)nc1)c1cc(F)cc(C(F)(F)F)c1` (racemic) has an IC50 [1] of 0.031 µM and an IC50 [2] of 12 µM.
Compound `COc1ccc([C@@](Cc2ccccc2)(NC(=O)NC2CCCC2)c2cc(F)cc(C(F)(F)F)c2)cn1` has an IC50 [1] of 0.015 µM and an IC50 [2] of 3.4 µM.
With `O=C(NC(Cc1ccccc1)(c1cccc(C(F)(F)F)c1)c1ccccn1)c1cccc(C(F)(F)F)c1` (stereo not given) the IC50 [1] was 12 µM.
`O=C(NC(Cc1ccccc1)(c1cccc(C(F)(F)F)c1)c1ccccn1)c1ccc(F)c(C(F)(F)F)c1` (stereo not given) showed a remaining at 10 min, 3 µM [3] of 68%, an IC50 [1] of 2.9 µM and an IC50 [2] of 15 µM.
`O=C(NC1CCCC1)N[C@@](Cc1ccccn1)(c1cc(F)cc(C(F)(F)F)c1)c1ccc(Cl)cn1` gave an IC50 [1] of 27 µM.
With `O=C(NC(Cc1ccccc1)(c1cccc(C(F)(F)F)c1)c1ccccn1)c1ccccc1` (stereo not given) the IC50 [1] was > 96 µM.
For `O=C(NC1CCCC1)N[C@@](Cc1ccccc1)(c1cc(F)cc(C(F)(F)F)c1)c1ccc(F)cn1`, the IC50 [1] was 0.026 µM and the IC50 [2] was 7.6 µM.
In the case of `Cc1nc(C[C@](NC(=O)NC2CCCC2)(c2cc(F)cc(C(F)(F)F)c2)c2ccc(Cl)cn2)no1`, the IC50 [1] is reported as 1.07 µM and the IC50 [2] is reported as 34 µM.
With `CC(C)(C)CC(=O)OC(Cc1ccccc1)(c1cccc(C(F)(F)F)c1)c1ccc(Cl)cn1` (racemic) the IC50 [1] was 1.3 µM and the IC50 [2] was 9.4 µM.
For `CC(C)(C)NC(=O)NC(Cc1ccccc1)(c1cccc(C(F)(F)F)c1)c1ccccn1` (stereo not given), the IC50 [1] was 3.8 µM and the IC50 [2] was 83 µM.
`CC(C)(C)CC(=O)O[C@@](Cc1ccccc1)(c1cccc(C(F)(F)F)c1)c1ccccn1` showed an IC50 [1] of 6.7 µM and an IC50 [2] of 26 µM.
`CCOC(=O)N1c2ccc(C(F)(F)F)cc2[C@@H](N(Cc2cc(C(F)(F)F)cc(C(F)(F)F)c2)C(=O)OC)C[C@H]1CC` [TORCETRAPIB] gave a CETP activity in vivo at 30 mg/kg [4] of 25%, an AUC(0-t) at 8 h [5] of 65 µM·h and an activity in vivo at 30 mg/kg [6] of 31%. The IC50 [7] was 0.16 µM and the CETP activity in vivo at 30 mg/kg [8] was 31%.
`O=C(NC1CCCC1)NC(Cc1ccccc1)(c1cccc(OC(F)(F)F)c1)c1ccc(Cl)cn1` (racemic) gave an IC50 [1] of 0.031 µM and an IC50 [2] of 2.7 µM.
`Cc1csc(C[C@](NC(=O)NC2CCCC2)(c2cc(F)cc(C(F)(F)F)c2)c2ccc(Cl)cn2)n1` showed an IC50 [1] of 1.1 µM and an IC50 [2] of 24 µM.
Compound `O=C(NC1CCCC1)N[C@@](Cc1ccccc1F)(c1cc(F)cc(C(F)(F)F)c1)c1ccc(Cl)cn1` has an IC50 [1] of 0.016 µM and an IC50 [2] of 6.4 µM.
`O=C(NC1CCCC1)N[C@@](Cc1ccccc1)(c1cc(F)cc(OC(F)(F)C(F)F)c1)c1ccc(Cl)cn1` showed a remaining at 10 min, 3 µM [3] of 10%, a Drug metabolism [9] of 0.27 nmol/min/mg and a CETP activity in vivo at 30 mg/kg [4] of 65%. The AUC(0-t) at 8 h [5] was 9.7 µM·h, the activity in vivo at 30 mg/kg [6] was 48% and the IC50 [7] was 0.94 µM. It also gave a CETP activity in vivo at 30 mg/kg [8] of 58%.
With `O=C(NC(Cc1ccccc1)(c1cccc(C(F)(F)F)c1)c1ccccn1)c1ccc(F)cc1` (stereo not given) the IC50 [1] was 8.9 µM.
With `O=C(N[C@@](Cc1ccccc1)(c1cc(F)cc(OC(F)(F)C(F)F)c1)c1ccc(Cl)cn1)c1ccc(F)c(C(F)(F)F)c1` the remaining at 10 min, 3 µM [3] was 100%, the Activity [10] was “Non-toxic” and the IC50 [1] was 0.036 µM. The Drug metabolism [9] was 0.0025 nmol/min/mg, the CETP activity in vivo at 30 mg/kg [4] was 40% and the half-life [11] was 14 h. It also gave a concentration at 2 h [12] of 21 µM, an AUC(0-t) at 8 h [5] of 93 µM·h and an Activity [13] of 40%. For the same compound, the IC50 [2] was 3.6 µM, the activity in vivo at 30 mg/kg [6] was 55% and the IC50 [7] was 9 µM. For the same compound, the Activity [14] was “Non-toxic”, the Cmax [15] was 25 µM and the CETP activity in vivo at 30 mg/kg [8] was 48%.
Compound `O=C(NC1CCCC1)NC(Cc1ccccc1)(c1cccc(C(F)(F)F)c1)c1ccc(Cl)cn1` (racemic) has an IC50 [1] of 0.31 µM and an IC50 [2] of 16 µM.
With `O=C(NC1CCCC1)NC(Cc1ccccc1)(c1cccc(C(F)(F)F)c1)c1ccc(F)cn1` (racemic) the IC50 [1] was 0.24 µM and the IC50 [2] was 6.9 µM.
For `CC(C)(C)CC(=O)O[C@](Cc1ccccc1)(c1cccc(C(F)(F)F)c1)c1ccccn1`, the IC50 [1] was 44 µM and the IC50 [2] was > 97 µM.
Work on `C=CC[C@](NC(=O)NC1CCCC1)(c1cc(F)cc(C(F)(F)F)c1)c1ccc(Cl)cn1` yielded an IC50 [1] of 0.085 µM and an IC50 [2] of 7.1 µM.
For `O=C(NC1CCCC1)N[C@@](Cc1ncn[nH]1)(c1cc(F)cc(C(F)(F)F)c1)c1ccc(Cl)cn1`, the IC50 [1] was > 96 µM.
In the case of `O=C(NC1CCCC1)NC(Cc1ccccc1)(c1cccc(OC(F)(F)C(F)F)c1)c1ccc(Cl)cn1` (racemic), the IC50 [1] is reported as 0.025 µM and the IC50 [2] is reported as 0.84 µM.
`COC(=O)C[C@](NC(=O)NC1CCCC1)(c1cc(F)cc(C(F)(F)F)c1)c1ccc(Cl)cn1` gave an IC50 [1] of 2.4 µM.
With `O=C(NC1CCCC1)N[C@@](Cc1ccc(F)cc1)(c1cc(F)cc(C(F)(F)F)c1)c1ccc(Cl)cn1` the IC50 [1] was 0.087 µM and the IC50 [2] was 10 µM.
For `CC(C)(C)CC(=O)OC(Cc1ccccc1)(c1cccc(OC(F)(F)C(F)F)c1)c1ccccn1` (racemic), the IC50 [1] was 1.1 µM and the IC50 [2] was 28 µM.
